The results in this text go back to ChEMBL document CHEMBL1126292, “Selective beta 3-adrenergic agonists of brown adipose tissue and thermogenesis. 2. [4-[2-[(2-Hydroxy-3-phenoxypropyl)amino]ethoxy]phenoxy]acetamides” (J Med Chem, 1992).

In data set [1] the target is Beta-3 adrenergic receptor (Rattus norvegicus) (UniProt P26255). The data set is described as follows: Stimulation of GDP binding against beta-3 adrenergic receptor in brown adipose tissue (BAT) mitochondria of rats after peroral administration (Dose necessary to produce 50% of the isoprenaline effect).
Beta-3 adrenergic receptor (Rattus norvegicus), sequence (P26255 whole entry): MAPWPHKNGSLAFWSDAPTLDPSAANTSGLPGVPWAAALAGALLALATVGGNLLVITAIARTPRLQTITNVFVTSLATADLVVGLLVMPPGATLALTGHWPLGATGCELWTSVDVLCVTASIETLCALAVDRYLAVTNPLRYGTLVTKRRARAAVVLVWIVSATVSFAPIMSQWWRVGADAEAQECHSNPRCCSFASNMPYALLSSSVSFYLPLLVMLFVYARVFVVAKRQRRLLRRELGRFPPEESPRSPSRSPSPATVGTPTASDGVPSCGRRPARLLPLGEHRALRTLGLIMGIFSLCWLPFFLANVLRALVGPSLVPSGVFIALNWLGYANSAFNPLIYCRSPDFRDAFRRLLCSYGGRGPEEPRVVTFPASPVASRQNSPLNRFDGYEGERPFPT
A further data set relates to Rattus norvegicus. Nature of the data set: Ratio of the dose (D500, peroral administration) elevating the rat heart rate to 500 bpm and GDP ED50. The class given is functional.
Data set [2] is described as follows: Partition coefficient (logP). The class given is physicochemical. Particulars: octanol/water. The gist of the method: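 log P is the octanol–water partition coefficient.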
Data set [3] is described as follows: Aqueous solubility at a pH 7. The class given is physicochemical. Particulars: read-out: S. In outline: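 Aqueous solubility was measured on the hydrochloride salts in aqueous buffer of 0.15 M sodium chloride and 0.01 M sodium dihydrogen phosphate at pH 7. Values are given in mg mL⁻¹.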
Data set [4] has as its target Beta-3 adrenergic receptor (Rattus norvegicus) (UniProt P26255). Nature of the data set: Dose of the compound (peroral administration) to […] GDP binding against Beta-3 adrenergic receptor in brown adipose tissue(BAT mitochondria) of rats. [Dose necessary to produce 50% of the isoprenaline effect].

Converted amounts (≈) assume the structure as drawn.

The term logP denotes the decadic logarithm of the partition coefficient of the neutral form, usually between octanol and water. For `NC(=O)COc1ccc(OCCNCC(O)COc2ccccc2)cc1` (centres undefined), the GDP ED50 in data set [1] was 0.3 mg/kg. The Selectivity index with Rattus norvegicus is reported as over 100. This molecule also yielded a logP in data set [2] of 1.1. In addition, the solubility in data set [3] was found to be 400 µg/mL (≈ 1110 µM).
Molecule `O=C(COc1ccc(OCCNCC(O)COc2ccccc2)cc1)NCCOc1ccccc1` (centres undefined) came in with a GDP ED50 in data set [1] of 0.72 mg/kg. Also, the Selectivity index in the data set with Rattus norvegicus is over 100.
Take `CCN(CC)C(=O)COc1ccc(OCCNCC(O)COc2ccccc2)cc1` (centres undefined): the GDP ED50 in data set [1] came to 1.16 mg/kg. In the data set with Rattus norvegicus, the Selectivity index came out at 33.
For `O=C(COc1ccc(OCCNCC(O)COc2ccccc2)cc1)N1Cc2ccccc2C1` (centres undefined), the GDP ED50 in data set [1] came to 1.3 mg/kg.
As for `CNC(=O)COc1cccc(OCCNCC(O)COc2ccccc2)c1` (centres undefined), the GDP ED50 in data set [1] is 0.31 mg/kg. Moreover, the Selectivity index in the data set on Rattus norvegicus was found to be 74.
As for `O=C(COc1ccc(OCCNCC(O)COc2ccccc2)cc1)NCc1cccs1` (centres undefined), the GDP ED50 in data set [1] stood at 0.69 mg/kg.
In data set [1], `CCC(C)NC(=O)COc1ccc(OCCNCC(O)COc2ccccc2)cc1` (centres undefined) had a GDP ED50 of 1.7 mg/kg.
The same measure, in the same setting: the result for `O=C(COc1ccc(OCCNCC(O)COc2ccccc2)cc1)N1CCCO1` (centres undefined) reads 0.49 mg/kg.
Regarding `CCNC(=O)COc1ccc(OCCNCC(O)COc2ccccc2)cc1` (centres undefined), in data set [1], the GDP ED50 came to 0.5 mg/kg. For the same molecule, the Selectivity index with Rattus norvegicus is over 100.
Regarding `COCCNC(=O)COc1ccc(OCCNC[C@@H](O)COc2ccccc2)cc1`, in data set [1], the GDP ED50 worked out at 69.9 mg/kg.
`CC(C)NC(=O)COc1ccc(OCCNCC(O)COc2ccccc2)cc1` (centres undefined): the GDP ED50 in data set [1] is 0.4 mg/kg. In addition, the Selectivity index with Rattus norvegicus is recorded as over 100. Further, the log partition coefficient (logP) in data set [2] is 2.4. Further, the solubility in data set [3] turned out to be 900 µg/mL (≈ 2240 µM).
Turning to `NC(=O)COc1ccc(OCCNCC(O)COc2ccccc2F)cc1` (centres undefined), the GDP ED50 in data set [1] turned out to be 2.24 mg/kg. The Selectivity index in the data set on Rattus norvegicus is over 10.
For `O=C(COc1ccc(OCCNCC(O)COc2ccccc2)cc1)NOCc1ccccc1` (centres undefined), the GDP ED50 in data set [1] is 0.48 mg/kg.
Molecule `CC(NC(=O)COc1ccc(OCCNCC(O)COc2ccccc2)cc1)c1ccccc1` (centres undefined) registered a GDP ED50 in data set [1] of 0.96 mg/kg. The Selectivity index with Rattus norvegicus is reported as over 10.
`O=C(COc1ccc(OCCNCC(O)COc2ccccc2)cc1)NCc1ccco1` (centres undefined) displayed a GDP ED50 in data set [1] of 1.53 mg/kg.
As for `O=C(COc1ccc(OCCNCC(O)COc2ccccc2)cc1)NCc1ccccc1` (centres undefined), in data set [1], the GDP ED50 stood at 0.25 mg/kg. Further, the Selectivity index with Rattus norvegicus is over 100. For the same molecule, the logP in data set [2] stood at 3.2. Further, the solubility in data set [3] turned out to be 40 µg/mL (≈ 88.8 µM).
Take `CNC(=O)COc1ccc(OCCNC[C@H](O)COc2ccccc2)cc1`: the GDP ED50 in data set [1] amounted to 0.57 mg/kg. Besides, the Selectivity index in the data set on Rattus norvegicus was over 100.
`O=C(COc1ccc(OCCNCC(O)COc2ccccc2)cc1)N1CCCCC1` (centres undefined): the GDP ED50 in data set [1] was 0.4 mg/kg. The Selectivity index in the data set on Rattus norvegicus is over 100. The molecule further showed a logP in data set [2] of 2.6. Besides, the solubility in data set [3] was 2000 µg/mL (≈ 4670 µM).
In data set [1], `CNC(=O)COc1ccc(OCC(C)NCC(O)COc2ccccc2)cc1` (centres undefined) had a GDP ED50 of 0.25 mg/kg. Also, in the data set with Rattus norvegicus, the Selectivity index is reported as over 10.
In the same order, the values of `O=C(COc1ccc(OCCNCC(O)COc2ccccc2)cc1)N1CCOCC1` (centres undefined) are 0.54 mg/kg and over 100.
With `CCCCNC(=O)COc1ccc(OCCNCC(O)COc2ccccc2)cc1` (centres undefined), the GDP ED50 in data set [1] amounted to 1.5 mg/kg. For the same molecule, the Selectivity index in the data set with Rattus norvegicus is listed as over 100.
In the same order, the values of `O=C(COc1ccc(OCCNCC(O)COc2ccccc2)cc1)NO` (centres undefined) are 0.5 mg/kg and over 100.
For `O=C(COc1ccc(OCCNCC(O)COc2ccccc2)cc1)NCc1ccc(Cl)cc1` (centres undefined) the same measures were 0.92 mg/kg and over 50.
For `O=C(COc1ccc(OCCNC[C@H](O)COc2ccccc2)cc1)NCCO` the same measures were 0.77 mg/kg and over 50.
Molecule `CNC(=O)COc1ccc(OCCNCC(O)COc2ccccc2)cc1` (centres undefined) returned a GDP ED50 in data set [1] of 1.2 mg/kg. For the same molecule, the Selectivity index in the data set on Rattus norvegicus is listed as over 50.
Molecule `O=C(COc1ccc(OCCNCC(O)COc2ccccc2F)cc1)N1CCCCC1` (centres undefined) registered a GDP ED50 in data set [1] of 7.9 mg/kg.
With `NC(=O)CNC(=O)COc1ccc(OCCNCC(O)COc2ccccc2)cc1` (centres undefined), the GDP ED50 in data set [1] was determined as 1.18 mg/kg. Moreover, the Selectivity index with Rattus norvegicus was over 50.
Regarding `NNC(=O)COc1ccc(OCCNCC(O)COc2ccccc2)cc1` (centres undefined), the GDP ED50 in data set [1] came to 1.15 mg/kg.
Molecule `CCCNC(=O)COc1ccc(OCCNCC(O)COc2ccccc2)cc1` (centres undefined) showed a GDP ED50 in data set [4] of 0.2 mg/kg. Also, the Selectivity index in the data set on Rattus norvegicus is over 100. Also, the log partition coefficient (logP) in data set [2] worked out at 2.4. In addition, the solubility in data set [3] was 600 µg/mL (≈ 1490 µM).
As to `O=C(COc1ccc(OCCNCC(O)COc2ccccc2)cc1)NCc1ccc(Cl)cc1Cl` (centres undefined), the GDP ED50 in data set [1] was determined as 2.77 mg/kg.
`O=C(COc1ccc(OCCNCC(O)COc2ccccc2)cc1)NCCc1ccccc1` (centres undefined) showed a GDP ED50 in data set [1] of 1.23 mg/kg. Besides, the Selectivity index in the data set on Rattus norvegicus is listed as over 50.
In the case of `COCCNC(=O)COc1ccc(OCCNC[C@H](O)COc2ccc(O)cc2)cc1`, the GDP ED50 in data set [1] amounted to 4.16 mg/kg.
Take `C=CCNC(=O)COc1ccc(OCC(C)NCC(O)COc2ccccc2)cc1` (centres undefined): the GDP ED50 in data set [1] was found to be 1.03 mg/kg. Also, in the data set with Rattus norvegicus, the Selectivity index is listed as over 20.
In the same order, the values of `COCCNC(=O)COc1ccc(OCCNC[C@H](O)COc2ccccc2)cc1` are 0.34 mg/kg and over 100.
Consider `CN(C)C(=O)COc1ccc(OCCNCC(O)COc2ccccc2)cc1` (centres undefined), for which the GDP ED50 in data set [1] was determined as 1.4 mg/kg. The Selectivity index in the data set on Rattus norvegicus is recorded as over 50.
In the same order, the values of `CC(CO)NC(=O)COc1ccc(OCCNCC(O)COc2ccccc2)cc1.O` (centres undefined) are 0.85 mg/kg and over 50.
In the same order, the values of `O=C(COc1ccc(OCCNCC(O)COc2ccccc2)cc1)N1CCc2ccccc2C1` (centres undefined) are 0.44 mg/kg and over 100.
`COCCNC(=O)COc1ccc(OCCNCC(O)COc2ccccc2)cc1` (centres undefined) had a GDP ED50 in data set [1] of 0.24 mg/kg. The Selectivity index in the data set on Rattus norvegicus is given as over 100. In data set [2], this molecule gave a logP of 1.7. Besides, in data set [3], the solubility is 11000 µg/mL (≈ 26300 µM).
Consider `CC(C)CNC(=O)COc1ccc(OCCNCC(O)COc2ccccc2)cc1` (centres undefined), for which the GDP ED50 in data set [1] was determined as 3.2 mg/kg.
Turning to `C=CCNC(=O)COc1ccc(OCCNCC(O)COc2ccccc2)cc1` (centres undefined), the GDP ED50 in data set [1] is 0.64 mg/kg. For the same molecule, the Selectivity index with Rattus norvegicus is recorded as over 100.
As for `COCC(C)NC(=O)COc1ccc(OCCNCC(O)COc2ccccc2)cc1` (centres undefined), the GDP ED50 in data set [1] amounted to 3.88 mg/kg.
Same read-out and setting: as for `CN(Cc1ccccc1)C(=O)COc1ccc(OCCNCC(O)COc2ccccc2)cc1` (centres undefined), the figure is 8.6 mg/kg.
In turn, `O=C(COc1ccc(OCCNCC(O)COc2ccccc2)cc1)NCCCO` (centres undefined) displayed a GDP ED50 in data set [1] of 0.47 mg/kg. In addition, the Selectivity index in the data set on Rattus norvegicus was over 100. For the same molecule, in data set [2], the logP worked out at 0.5. For the same molecule, the solubility in data set [3] came out at 36000 µg/mL (≈ 86000 µM).
`O=C(COc1ccc(OCCNCC(O)COc2ccccc2)cc1)NCCO` (centres undefined) had a GDP ED50 in data set [1] of 0.67 mg/kg. Further, the Selectivity index in the data set with Rattus norvegicus was over 100.
For `O=C(COc1ccc(OCCNCC(O)COc2ccccc2)cc1)NC1CCCC1` (centres undefined) the same measures were 3.1 mg/kg and over 10.
The molecule `O=C(COc1ccc(OCCNCC(O)COc2ccccc2)cc1)Nc1ccccc1` (centres undefined) yielded a GDP ED50 in data set [1] of 1.38 mg/kg.
Consider `O=C(COc1ccc(OCCNCC(O)COc2ccccc2)cc1)NC1CC1` (centres undefined), for which the GDP ED50 in data set [1] came out at 0.79 mg/kg. In addition, the Selectivity index with Rattus norvegicus was over 50.
With `COCCCNC(=O)COc1ccc(OCCNCC(O)COc2ccccc2)cc1` (centres undefined), the GDP ED50 in data set [1] came out at 0.83 mg/kg. Moreover, in the data set on Rattus norvegicus, the Selectivity index was over 100.
For `CNC(=O)COc1ccc(OCCNCC(O)COc2ccccc2F)cc1` (centres undefined) the same measures were 1.1 mg/kg and over 50.
In the same order, the values of `O=C(COc1ccc(OCCNCC(O)COc2ccccc2)cc1)N1CCCC1` (centres undefined) are 1.8 mg/kg and over 50.
